Measurements as given in ChEMBL document CHEMBL3233006 (J Med Chem, 2014).
Active and inactive are the calls of the source. The calls are words filed in the database; no cut-off is given here.

What was measured:
[1] = tested on: SK-MEL-28; test: cells; type: functional, cell-based; conditions: Homo sapiens, SK-MEL-28, 68 h
[2] = biological target: T1, Epidermal growth factor receptor (Homo sapiens, UniProt P00533); test: Inhibition of EGFR (unknown origin) after 1 to 1.5 hrs by FRET-based Z'-Lyte assay
T1 sequence (P00533 whole entry): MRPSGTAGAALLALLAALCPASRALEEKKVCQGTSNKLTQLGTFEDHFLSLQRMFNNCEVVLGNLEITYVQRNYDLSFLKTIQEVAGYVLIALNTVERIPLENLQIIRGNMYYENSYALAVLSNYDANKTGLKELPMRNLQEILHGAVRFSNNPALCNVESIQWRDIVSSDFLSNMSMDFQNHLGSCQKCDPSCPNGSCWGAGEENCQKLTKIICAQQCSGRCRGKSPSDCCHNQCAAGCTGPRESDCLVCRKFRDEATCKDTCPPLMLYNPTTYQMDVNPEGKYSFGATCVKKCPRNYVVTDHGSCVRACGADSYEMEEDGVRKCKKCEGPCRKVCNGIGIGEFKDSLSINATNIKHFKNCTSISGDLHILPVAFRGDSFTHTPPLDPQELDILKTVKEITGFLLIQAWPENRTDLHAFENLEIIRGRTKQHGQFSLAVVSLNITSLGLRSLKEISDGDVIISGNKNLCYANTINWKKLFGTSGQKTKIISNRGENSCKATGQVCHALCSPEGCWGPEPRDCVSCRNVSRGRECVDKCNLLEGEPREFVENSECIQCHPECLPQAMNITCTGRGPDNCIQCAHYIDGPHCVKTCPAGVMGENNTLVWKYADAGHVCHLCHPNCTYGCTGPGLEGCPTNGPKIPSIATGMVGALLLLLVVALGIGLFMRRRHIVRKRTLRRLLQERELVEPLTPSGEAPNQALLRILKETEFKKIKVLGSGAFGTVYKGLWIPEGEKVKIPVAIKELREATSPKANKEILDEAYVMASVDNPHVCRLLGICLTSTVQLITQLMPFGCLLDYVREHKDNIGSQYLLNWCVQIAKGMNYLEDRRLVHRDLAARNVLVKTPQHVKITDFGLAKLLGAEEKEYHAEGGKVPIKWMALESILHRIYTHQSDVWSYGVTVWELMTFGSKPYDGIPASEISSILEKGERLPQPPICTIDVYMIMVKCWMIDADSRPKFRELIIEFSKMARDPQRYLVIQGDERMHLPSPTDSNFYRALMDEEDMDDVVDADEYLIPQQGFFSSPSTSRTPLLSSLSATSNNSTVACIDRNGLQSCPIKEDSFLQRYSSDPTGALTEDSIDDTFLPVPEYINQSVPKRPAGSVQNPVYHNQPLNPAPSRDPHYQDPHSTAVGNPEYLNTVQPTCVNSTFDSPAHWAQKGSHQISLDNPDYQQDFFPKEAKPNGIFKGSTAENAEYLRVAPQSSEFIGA

[3] = biological target: Serine/threonine-protein kinase B-raf (Homo sapiens, UniProt P15056, V600E); test: Inhibition of BRAF V600E mutant (unknown origin) after 1 to 1.5 hrs by FRET-based Z'-Lyte assay
Chain of Serine/threonine-protein kinase B-raf (P15056 2-766 V600E limits assumed): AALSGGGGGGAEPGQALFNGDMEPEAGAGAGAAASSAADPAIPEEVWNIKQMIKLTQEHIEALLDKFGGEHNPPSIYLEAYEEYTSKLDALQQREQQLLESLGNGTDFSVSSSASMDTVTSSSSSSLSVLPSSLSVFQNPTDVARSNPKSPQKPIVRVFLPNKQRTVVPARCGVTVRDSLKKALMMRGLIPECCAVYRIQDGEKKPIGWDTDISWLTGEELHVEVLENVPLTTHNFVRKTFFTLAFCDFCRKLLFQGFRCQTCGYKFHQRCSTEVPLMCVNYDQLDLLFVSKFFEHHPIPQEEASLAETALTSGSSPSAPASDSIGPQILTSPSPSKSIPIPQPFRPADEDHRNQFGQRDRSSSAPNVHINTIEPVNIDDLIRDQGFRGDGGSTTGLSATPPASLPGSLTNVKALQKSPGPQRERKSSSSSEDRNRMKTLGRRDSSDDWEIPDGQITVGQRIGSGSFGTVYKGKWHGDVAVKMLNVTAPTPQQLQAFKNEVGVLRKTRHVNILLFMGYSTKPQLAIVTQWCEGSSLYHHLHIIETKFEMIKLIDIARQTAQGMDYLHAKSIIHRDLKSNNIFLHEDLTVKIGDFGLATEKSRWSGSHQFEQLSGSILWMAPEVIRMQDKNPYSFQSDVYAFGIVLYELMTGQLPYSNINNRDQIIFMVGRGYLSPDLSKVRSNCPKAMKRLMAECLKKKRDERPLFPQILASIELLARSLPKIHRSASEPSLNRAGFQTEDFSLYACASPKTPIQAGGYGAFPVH
In short: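 Z′-Lyte FRET cascade assay in 10 μL. Incubated 1 h at room temperature, then development reagent 1 h, then stop reagent. Controls: phospho-peptide, no ATP, and 4% DMSO solution. Means of 2 independent experiments.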

[4] = cells; type: functional; conditions: Homo sapiens, 68 h
[5] = tested on: HT-29; test: Antiproliferative activity against human HT-29 cells harboring BRAF V600E mutant and EGFR after 68 hrs […]; type: functional, cell-based; conditions: HT-29, 68 h
[6] = organism: Homo sapiens; test: Effect on total ERK protein level in human SK-MEL-28-PR30 cells after 2 hrs by Western blotting analysis; type: functional, cell-based
In short: (§1)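 1 × 10⁶ cells seeded overnight in 6-cm dishes, then treated 2 h with 3, 1 or 0.3 μM in fresh medium; 1‰ DMSO as control. RIPA lysates, protein quantified by BCA, equal loads run on PVDF blots. Blocked 1 h at room temperature, then probed for EGFR, phospho-EGFR (Tyr1068), ERK, phospho-ERK (T202/Y204) and GAPDH.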

[7] = biological target: T1, Epidermal growth factor receptor; test: Inhibition of EGFR phosphorylation at Tyr1068 in human WiDr cells after 2 hrs by Western blotting analysis; type: cell-based
In short: as §1

[8] = biological target: T1, Epidermal growth factor receptor; test: Inhibition of EGFR phosphorylation at Tyr1068 in human HT-29 cells after 2 hrs by Western blotting analysis; type: cell-based
In short: as §1

[9] = organism: Homo sapiens; test: Effect on total EGFR protein level in human SK-MEL-28-PR30 cells after 2 hrs by Western blotting analysis; type: functional, cell-based
In short: as §1

[10] = tested on: COLO 205; test: Antiproliferative activity against human COLO205 cells harboring BRAF V600E mutant and EGFR after 68 hrs by MTS assay; type: functional, cell-based; conditions: COLO 205, 68 h
[11] = biological target: Receptor tyrosine-protein kinase erbB-4 (Homo sapiens) (UniProt Q15303); test: Inhibition of ERBB4 (unknown origin) at 1 uM by KINOMEscan assay
Chain of Receptor tyrosine-protein kinase erbB-4 (Homo sapiens) (Q15303 whole entry): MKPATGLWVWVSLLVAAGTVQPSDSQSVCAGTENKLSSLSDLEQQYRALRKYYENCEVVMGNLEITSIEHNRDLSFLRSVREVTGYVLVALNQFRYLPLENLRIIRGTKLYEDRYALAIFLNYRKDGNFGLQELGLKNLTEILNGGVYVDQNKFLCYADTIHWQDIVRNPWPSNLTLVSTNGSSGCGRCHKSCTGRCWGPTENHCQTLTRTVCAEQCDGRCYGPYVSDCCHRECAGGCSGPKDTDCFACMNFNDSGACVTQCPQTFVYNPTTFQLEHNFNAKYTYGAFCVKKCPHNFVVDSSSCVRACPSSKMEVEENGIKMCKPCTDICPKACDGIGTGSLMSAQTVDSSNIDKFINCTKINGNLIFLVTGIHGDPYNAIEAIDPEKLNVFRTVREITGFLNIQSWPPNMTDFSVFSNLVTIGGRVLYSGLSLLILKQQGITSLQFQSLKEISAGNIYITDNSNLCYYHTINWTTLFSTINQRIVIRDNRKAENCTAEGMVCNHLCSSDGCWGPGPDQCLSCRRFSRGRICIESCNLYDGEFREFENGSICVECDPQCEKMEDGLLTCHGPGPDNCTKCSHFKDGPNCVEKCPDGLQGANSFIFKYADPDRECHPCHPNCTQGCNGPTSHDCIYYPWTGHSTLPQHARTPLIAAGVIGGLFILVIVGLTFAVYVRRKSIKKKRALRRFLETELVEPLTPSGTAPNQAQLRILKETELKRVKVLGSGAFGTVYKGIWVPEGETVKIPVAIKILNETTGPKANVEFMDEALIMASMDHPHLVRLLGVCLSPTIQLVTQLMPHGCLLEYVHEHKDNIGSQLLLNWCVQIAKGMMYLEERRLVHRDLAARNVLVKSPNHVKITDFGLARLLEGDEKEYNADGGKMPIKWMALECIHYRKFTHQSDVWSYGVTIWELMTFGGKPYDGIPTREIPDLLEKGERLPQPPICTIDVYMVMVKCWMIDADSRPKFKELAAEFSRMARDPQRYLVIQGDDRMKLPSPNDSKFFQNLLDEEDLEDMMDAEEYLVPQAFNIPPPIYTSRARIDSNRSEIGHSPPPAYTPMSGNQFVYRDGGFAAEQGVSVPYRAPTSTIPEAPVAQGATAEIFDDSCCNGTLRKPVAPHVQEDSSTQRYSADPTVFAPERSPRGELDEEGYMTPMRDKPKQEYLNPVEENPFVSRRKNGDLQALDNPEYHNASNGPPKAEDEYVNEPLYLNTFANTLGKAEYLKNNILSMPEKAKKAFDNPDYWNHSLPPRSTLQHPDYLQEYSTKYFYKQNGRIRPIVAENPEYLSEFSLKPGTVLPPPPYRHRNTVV
In short: (§2)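 KINOMEscan binding screen across a panel of 456 kinases (including 395 distinct wild-type kinases), with test compound at 1.0 μM.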

[12] = biological target: T1, Epidermal growth factor receptor; test: Inhibition of EGFR phosphorylation at Tyr1068 in human SK-MEL-28-PR30 cells after 2 hrs by Western blotting analysis; type: cell-based
In short: as §1

[13] = tested on: HT-29; test: Inhibition of MAPK-mediated ERK phosphorylation at Thr202/Tyr204 in human HT-29 cells after 2 hrs by Western blotting analysis; type: cell-based
In short: as §1

[14] = tested on: LoVo; test: Antiproliferative activity against human LoVo cells harboring wild-type BRAF after 68 hrs by […]; type: functional, cell-based
[15] = organism: Homo sapiens; test: Inhibition of MAPK-mediated ERK phosphorylation at Thr202/Tyr204 in human SK-MEL-28-PR30 cells after 2 hrs by Western blotting analysis; type: cell-based
In short: as §1

[16] = tested on: WiDr; test: Inhibition of MAPK-mediated ERK phosphorylation at Thr202/Tyr204 in human WiDr cells at 1 uM after 2 to 48 hrs by Western blotting analysis; type: cell-based
In short: (§3)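 Time-course western blot with treatment at 1.0 μM. SK-MEL-28-PR30 or WiDr cells exposed for 2, 24 and 48 h. RIPA lysates quantified by BCA, equal protein blotted on PVDF, and probed for phospho-ERK (T202/Y204), total ERK and GAPDH.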

[17] = organism: Homo sapiens; test: Inhibition of MAPK-mediated ERK phosphorylation at Thr202/Tyr204 in human SK-MEL-28-PR30 cells at 1 uM after 48 hrs by Western blotting analysis; type: cell-based
In short: as §3

[18] = biological target: Receptor tyrosine-protein kinase erbB-2 (Homo sapiens) (UniProt P04626); test: Inhibition of ERBB2 (unknown origin) at 1 uM by KINOMEscan assay
Chain of Receptor tyrosine-protein kinase erbB-2 (Homo sapiens) (P04626 whole entry): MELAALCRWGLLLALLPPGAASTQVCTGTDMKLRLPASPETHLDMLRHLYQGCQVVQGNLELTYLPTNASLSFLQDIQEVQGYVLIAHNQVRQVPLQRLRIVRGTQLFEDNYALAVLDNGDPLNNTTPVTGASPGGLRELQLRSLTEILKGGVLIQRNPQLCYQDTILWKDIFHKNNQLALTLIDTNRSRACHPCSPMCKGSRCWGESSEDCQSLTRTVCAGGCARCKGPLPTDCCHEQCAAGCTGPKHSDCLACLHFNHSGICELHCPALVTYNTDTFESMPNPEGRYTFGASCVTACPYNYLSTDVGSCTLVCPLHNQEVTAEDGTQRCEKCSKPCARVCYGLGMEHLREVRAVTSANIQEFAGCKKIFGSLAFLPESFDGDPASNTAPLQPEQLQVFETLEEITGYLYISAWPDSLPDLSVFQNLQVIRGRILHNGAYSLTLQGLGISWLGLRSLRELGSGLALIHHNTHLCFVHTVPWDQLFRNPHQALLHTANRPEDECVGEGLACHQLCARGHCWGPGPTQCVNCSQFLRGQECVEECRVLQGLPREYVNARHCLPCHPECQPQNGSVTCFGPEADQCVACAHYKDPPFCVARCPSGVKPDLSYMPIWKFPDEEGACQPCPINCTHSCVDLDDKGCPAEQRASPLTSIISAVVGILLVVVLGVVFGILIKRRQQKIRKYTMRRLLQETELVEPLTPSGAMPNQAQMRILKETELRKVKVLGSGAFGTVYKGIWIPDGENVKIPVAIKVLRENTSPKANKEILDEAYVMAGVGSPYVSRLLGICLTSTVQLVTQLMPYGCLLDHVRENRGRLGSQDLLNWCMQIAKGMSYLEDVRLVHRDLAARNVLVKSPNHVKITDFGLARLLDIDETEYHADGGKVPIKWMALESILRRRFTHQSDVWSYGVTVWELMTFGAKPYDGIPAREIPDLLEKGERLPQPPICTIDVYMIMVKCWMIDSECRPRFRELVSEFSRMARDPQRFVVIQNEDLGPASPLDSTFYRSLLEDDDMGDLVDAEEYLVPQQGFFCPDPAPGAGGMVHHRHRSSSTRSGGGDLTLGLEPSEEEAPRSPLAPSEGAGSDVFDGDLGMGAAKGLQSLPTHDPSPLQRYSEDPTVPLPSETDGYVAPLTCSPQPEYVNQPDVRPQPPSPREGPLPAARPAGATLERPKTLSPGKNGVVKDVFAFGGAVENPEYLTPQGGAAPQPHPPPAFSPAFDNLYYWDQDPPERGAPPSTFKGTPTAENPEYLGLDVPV
In short: as §2

[19] = tested on: WiDr; test: Inhibition of MAPK-mediated ERK phosphorylation at Thr202/Tyr204 in human WiDr cells after 2 hrs by Western blotting analysis; type: cell-based
In short: as §1

[20] = biological target: Platelet-derived growth factor receptor beta (Homo sapiens) (UniProt P09619); test: Inhibition of PDGFRbeta (unknown origin) at 1 uM by KINOMEscan assay
In short: as §2

[21] = tested on: A-375; test: Inhibition of MAPK-mediated ERK phosphorylation at Thr202/Tyr204 in human A375 cells after 2 hrs by Western blotting analysis; type: cell-based
In short: as §1

[22] = tested on: WiDr; test: Antiproliferative activity against human WiDr cells harboring BRAF V600E mutant and EGFR after 68 hrs […]; type: functional, cell-based
[23] = biological target: T1, Epidermal growth factor receptor; test: Inhibition of EGFR phosphorylation at Tyr1068 in human A375 cells after 2 hrs by Western blotting analysis; type: cell-based; conditions: A-375
In short: as §1

[24] = tested on: HCT-116; test: Antiproliferative activity against human HCT116 cells harboring wild-type BRAF and EGFR after 68 hrs […]; type: functional, cell-based; conditions: HCT-116, 68 h
[25] = organism: Homo sapiens; test: Inhibition of MAPK-mediated ERK phosphorylation at Thr202/Tyr204 in human SK-MEL-28-PR30 cells at 1 uM after 24 hrs by Western blotting analysis; type: cell-based
In short: as §3

SMILES | IC50 [1] [nM] | IC50 [2] [nM] | IC50 [3] [nM] | IC50 [4] [nM] | also measured
Cc1ccc(C(=O)Nc2ccc(CN3CCN(C)CC3)c(C(F)(F)F)c2)cc1NC(=O)c1cnc(NC2CCCC2)nc1 | 2040 | 33 | 230 | 1240 | –
CNc1ncc(C(=O)Nc2cc(C(=O)Nc3ccc(CN4CCN(C)CC4)c(C(F)(F)F)c3)ccc2C)cn1 | > 20000 | 120 | 290 | 2750 | –
Cc1ccc(C(=O)Nc2ccc(CN3CCN(C)CC3)c(C(F)(F)F)c2)cc1NC(=O)c1cnc(NC2CC2)nc1 | 2960 | 44 | 390 | 1440 | –
Cc1ccc(C(=O)Nc2ccc(CN3CCN(C)CC3)c(C(F)(F)F)c2)cc1NC(=O)c1cnc(N(C)C)nc1 | 6960 | 5540 | 300 | 2490 | –
Cc1ccc(C(=O)Nc2ccc(CN3CCN(C)CC3)c(C(F)(F)F)c2)cc1NC(=O)c1cnc2[nH]ccc2c1 | 130 | 8 | 51 | 450 | IC50 [5]: 480 nM; inhibition [6]: Dose-dependent effect; inhibition [7]: Dose-dependent effect; inhibition [8]: Dose-dependent effect; inhibition [9]: Dose-dependent effect; IC50 [10]: 220 nM; inhibition [11]: Active; inhibition [12]: Dose-dependent effect; inhibition [13]: Dose-dependent effect; IC50 [14]: 170 nM; inhibition [15]: Dose-dependent effect; inhibition [16]: Active; inhibition [17]: Active; inhibition [18]: Active; inhibition [19]: Dose-dependent effect; inhibition [20]: Active; inhibition [21]: Dose-dependent effect; IC50 [22]: 670 nM; inhibition [23]: Dose-dependent effect; IC50 [24]: 1330 nM
CCc1ccc(C(=O)Nc2ccc(CN3CCN(C)CC3)c(C(F)(F)F)c2)cc1NC(=O)c1cnc2[nH]ccc2c1 | 910 | 99 | 360 | 490 | –
Cc1ccc(C(=O)Nc2ccc(CN3CCN(C)CC3)c(C(F)(F)F)c2)cc1NC(=O)c1cnc(N)nc1 | 1840 | 43 | 410 | 1890 | –
Cc1ccc(C(=O)Nc2ccc(CN3CCN(C)CC3)c(C(F)(F)F)c2)cc1NC(=O)c1ccccn1 | > 20000 | – | 573 | 10700 | –
Cc1ccc(C(=O)Nc2ccc(CN3CCN(C)CC3)c(C(F)(F)F)c2)cc1NC(=O)c1cnc2[nH]ncc2c1 | 540 | 30 | 48 | 780 | IC50 [5]: 780 nM; IC50 [10]: 360 nM; IC50 [14]: 480 nM; IC50 [22]: 1350 nM; IC50 [24]: 1380 nM
Cc1ccc(C(=O)Nc2ccc(CN3CCN(C)CC3)c(C(F)(F)F)c2)cc1NC(=O)c1cccnc1 | 14000 | 550 | 551 | > 20000 | –
CCCS(=O)(=O)Nc1ccc(F)c(C(=O)c2c[nH]c3ncc(-c4ccc(Cl)cc4)cc23)c1F [VEMURAFENIB] | 480 | – | – | > 20000 | inhibition [25]: inactive; inhibition [17]: inactive
CC(C)c1ccc(C(=O)Nc2ccc(CN3CCN(C)CC3)c(C(F)(F)F)c2)cc1NC(=O)c1cnc2[nH]ccc2c1 | 2270 | 160 | 290 | 1900 | –
Cc1ccc(C(=O)Nc2ccc(CN3CCN(C)CC3)c(C(F)(F)F)c2)cc1NC(=O)c1ccc(O)nc1 | > 20000 | 1330 | > 10000 | > 20000 | –
CCNc1ncc(C(=O)Nc2cc(C(=O)Nc3ccc(CN4CCN(C)CC4)c(C(F)(F)F)c3)ccc2C)cn1 | 1090 | 130 | 510 | 2400 | –
Cc1ccc(C(=O)Nc2ccc(CN3CCN(C)CC3)c(C(F)(F)F)c2)cc1NC(=O)c1cnc(Nc2ccccc2)nc1 | 1700 | 6 | 210 | 900 | –
Cc1ccc(C(=O)Nc2ccc(CN3CCN(C)CC3)c(C(F)(F)F)c2)cc1NC(=O)c1cnc(NC(C)C)nc1 | 1730 | 43 | 340 | 860 | –
Cc1ccc(C(=O)Nc2ccc(CN3CCN(C)CC3)c(C(F)(F)F)c2)cc1NC(=O)c1cnc(NC2CCCCC2)nc1 | 2380 | 47 | 37 | 2730 | –
Cc1ccc(C(=O)Nc2ccc(CN3CCN(C)CC3)c(C(F)(F)F)c2)cc1NC(=O)c1cncnc1 | > 20000 | 1920 | 670 | > 20000 | –
Cc1ccc(C(=O)Nc2ccc(CN3CCN(C)CC3)c(C(F)(F)F)c2)cc1NC(=O)c1ccncc1 | > 20000 | > 10000 | 110 | > 20000 | –
Cc1ccc(C(=O)Nc2ccc(CN3CCN(C)CC3)c(C(F)(F)F)c2)cc1NC(=O)c1cnccn1 | > 20000 | 3900 | 280 | > 20000 | –
Cc1ccc(C(=O)Nc2ccc(CN3CCN(C)CC3)c(C(F)(F)F)c2)cc1NC(=O)c1ccc2[nH]ccc2c1 | 4430 | > 10000 | 220 | 3040 | –
CN1CCN(Cc2ccc(NC(=O)c3cccc(NC(=O)c4cnc5[nH]ccc5c4)c3)cc2C(F)(F)F)CC1 | 1070 | 680 | 48 | 1730 | –
Cc1ccc(C(=O)Nc2ccc(CN3CCN(C)CC3)c(C(F)(F)F)c2)cc1NC(=O)c1ccccc1 | 6910 | > 10000 | 240 | 5030 | –
